Screens deposited in PubChem by several laboratories.
A selection: hits, their analogues and other compounds. The true share with any hit is near 1.9%.
ABHD5 PLIN5 PPI – ABHD5-PLIN5 interaction inhibitors, primary screen, cell lysate, split luciferase complementation, luminescence; Perilipin-5 (Homo sapiens) + 1-acylglycerol-3-phosphate O-acyltransferase ABHD5 (Homo …; Split G. princeps luciferase complementation, 4 h; inhibition, % at 4 µM; actives 0.78% (n = 360,000);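 active = inhibition above the mean inhibition across every tested compound plus 3 SD, cut at about 22% in these data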;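 also: 0% = DMSO only wells and the 100% control is not disclosed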
Target sequence (Q00G26 whole entry, looked up): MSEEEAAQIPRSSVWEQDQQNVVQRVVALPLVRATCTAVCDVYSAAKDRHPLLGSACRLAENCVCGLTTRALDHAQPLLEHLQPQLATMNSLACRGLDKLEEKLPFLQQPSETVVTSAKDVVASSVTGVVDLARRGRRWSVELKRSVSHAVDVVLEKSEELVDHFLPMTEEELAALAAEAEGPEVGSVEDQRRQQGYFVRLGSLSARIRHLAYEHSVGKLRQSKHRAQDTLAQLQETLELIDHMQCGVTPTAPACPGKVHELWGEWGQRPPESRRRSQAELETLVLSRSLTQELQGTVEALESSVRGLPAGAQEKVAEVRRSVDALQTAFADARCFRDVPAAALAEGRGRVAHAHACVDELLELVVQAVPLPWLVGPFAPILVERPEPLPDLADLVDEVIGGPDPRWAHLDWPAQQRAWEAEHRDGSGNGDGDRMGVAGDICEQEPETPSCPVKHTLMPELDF
Target sequence (Q8WTS1 whole entry, looked up): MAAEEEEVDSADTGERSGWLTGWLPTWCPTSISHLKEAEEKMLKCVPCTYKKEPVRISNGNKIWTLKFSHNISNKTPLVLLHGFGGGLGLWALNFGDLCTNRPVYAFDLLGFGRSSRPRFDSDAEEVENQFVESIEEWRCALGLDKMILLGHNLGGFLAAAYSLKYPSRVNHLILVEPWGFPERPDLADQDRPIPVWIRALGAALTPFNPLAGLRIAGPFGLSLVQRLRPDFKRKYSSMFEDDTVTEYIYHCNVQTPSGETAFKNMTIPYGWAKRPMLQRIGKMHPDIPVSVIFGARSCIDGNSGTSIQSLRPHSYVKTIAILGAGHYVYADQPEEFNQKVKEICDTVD
Rad51 HR inh – human RAD51 strand exchange inhibitors, primary screen, biochemical, fluorescence; inhibition, % at 10 µM; DNA repair protein RAD51 homolog 1 (Homo sapiens), Q06609; hRad51 DNA strand exchange, fluorescence dequenching; actives 0.085% (n = 200,000);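 active = inhibition above 40% at the single screening dose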;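 also: 0% = DMSO control wells and 100% = blanks with heterologous ssDNA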
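Test system: preformed human Rad51 ssDNA filaments; also added: Donor/quencher-labelled 47-bp dsDNA substrate; doses: 10 µM final, single point; times: 37 °C 15-min filament assembly, 30-min compound preincubation, 15-min exchange; detection: FRET fluorescence dequenching, excitation 485 nm, emission 520 nm; read-out basis: Fluorescence-based percent inhibition, control- and blank-normalised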
GAA850 FXN act – FXN promoter activators, primary screen, cell-based, luciferase luminescence, HEK293 lucGAA850; AID 540364, 2011; HEK293 lucGAA850 FXN promoter luciferase reporter, 24 h; percent of 10 µM SAHA response; actives 0.56% (n = 360,000); activation, % at 6 µM;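 active = activation above the average of all compounds screened plus 3 SD, cutoff fixed separately per campaign, cut at about 7.5% in these data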;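 also: 0% = DMSO wells and 100% = 10 µM SAHA wells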
H9c2 TAG inh – inhibitors of triacylglycerol accumulation, primary screen, cell-based, uHTS, fluorescence, H9c2; H9c2 cells, Nile Red lipid (TAG) fluorescence; cells loaded with 200 µM oleic acid; inhibition, % at 12.5 µM; actives 0.66% (n = 230,000);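 active = pattern-corrected inhibition of lipid staining of at least 50% with the nuclear-stain viability signal not falling by more than 50%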;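 also: 0% = DMSO wells and 100% = triacsin C control wells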
Hsp70 activator – Hsp70 transcriptional activators, primary screen, cell-based, HeLa, Hsp70 promoter luciferase, luminescence, 10 µM; actives 0.04% (n = 200,000); AID 1203, 2008; HeLa Hsp70 promoter luciferase reporter; scaled: vehicle 0, proteasome-inhibitor control 100%; activation, % at 10 µM;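 active = activation above the mean across all tested compounds plus 3 SD, cutoff set per campaign, cut at about 5.5% in these data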;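 also: 100% = MG132 at 30 µM as the positive control and 0% = DMSO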
HIF activator – HIF pathway transcriptional activators, primary screen, cell-based, U2OS HRE-luciferase, luminescence; U2OS HRE-luciferase reporter; normalized: DMSO 0%, desferrioxamine 100%; activation, % at 7.5 µM (by protocol); actives 0.32% (n = 300,000);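 active = mean activation of at least 10% of the iron chelator positive control signal, with at least half of replicates also reaching 10%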
H9c2 TAG conf – triacylglycerol accumulation inhibitors, retest, confirmation, cell-based, single concentration, Nile Red fluorescence, H9c2. inhibition, % at 12.5 µM. actives 71% (n = 990). AID 651629, 2012. H9c2 lipid accumulation; cells loaded with 200 µM oleic acid. shares compounds with H9c2 TAG inh;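 active = mean inhibition across replicates of 40% or more; inactive = mean inhibition below 40%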;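 also: plate controls were DMSO only wells for no effect and Triacsin C treated wells for full effect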
Numbers without * were called inactive; nt = no result given.

SMILES | ABHD5 PLIN5 PPI | Rad51 HR inh | GAA850 FXN act | H9c2 TAG inh | Hsp70 activator | HIF activator | H9c2 TAG conf
CCOC(=O)c1c(NC(C)=O)sc2c(OCC(O)CN(CC)CC)c(Br)ccc12 (stereo unspecified) | 8 | nt | 4 | 69* | 0 | -6 | 47*
O=C1OC(c2ccccc2)Cc2cc(C(=O)N3CCN(c4ccc(F)cc4)CC3)ccc21 (stereo unspecified) | -9 | nt | 3 | 4 | nt | nt | nt
N#C/C(=C/c1ccc(CNC(=O)C(=O)Nc2cc(Cl)cc(Cl)c2)o1)C(=O)NCc1cccnc1 | 0 | -5 | 3 | nt | 0 | -2 | nt
O=C(NCCc1ccccc1)C1CCC(=O)N(Cc2cccc(C(F)(F)F)c2)C1 (stereo unspecified) | -6 | nt | 0 | -1 | nt | 0 | nt
COc1ccccc1C(=O)N/N=C/c1cnc2ccccc2n1 | 4 | nt | 1 | nt | 0 | 3 | nt
COc1ccc(-c2cc(NC=O)c3ncc(-c4ccc(OC)c(OC)c4)n3c2)cc1 | -4 | nt | 0 | 56* | nt | nt | 66*
COc1ccc(CCNc2nnc(Sc3nnnn3-c3ccccc3)s2)cc1OC | 1 | -42 | 6 | 97* | 1 | -1 | 76*
O=C(NCc1ccc2c(c1)OCO2)c1ccc(Br)cc1 | 0 | nt | 3 | nt | nt | -1 | nt
CCOC(=O)CCSc1cc(C)c2ccccc2n1 | -2 | nt | 1 | -9 | 0 | 0 | nt
O=c1cc(N2CCN(c3ccccc3)CC2)[nH]c(=O)n1C1CCCCC1 | 0 | 8 | -2 | 63* | 0 | -1 | 30
Cc1ccc(Cc2nnc(SCC(=O)Nc3ccccc3)n(N)c2=O)cc1 | 9 | nt | 0 | 52* | nt | 0 | 62*
CC(C)(C)OC(=O)N1CCC(CC2CC(c3ccc(Cl)cc3)=NO2)(C(=O)NCC2CCCCC2)CC1 (stereo unspecified) | -7 | nt | 5 | 67* | nt | 2 | 18
O=C(/C=C/c1ccccc1)NNC(=O)C1CC1 | -3 | 0 | 1 | nt | 0 | 0 | nt
O=C(CN1c2cccc3cccc(c23)S1(=O)=O)NCc1ccccc1Cl | -1 | nt | 0 | -6 | nt | nt | nt
COc1ccc(-c2cc3nc(-c4ccccc4)cc(N4CCN(C(=O)c5ccccc5)CC4)n3n2)cc1 | -4 | nt | -1 | 52* | nt | nt | 42*
COc1ccc(CNC(=O)Nc2nc(C(N)Cc3ccc(C(F)(F)F)cc3)cs2)cc1 (stereo unspecified) | -5 | nt | -1 | 61* | nt | nt | 35
O=C(Nc1ccc(Cl)cc1)c1csc([C@@H]2C[C@H](O)[C@@H](CO)O2)n1 | 2 | nt | 2 | 54* | nt | nt | 0
O=c1cc(N2CCN(c3cccc(Cl)c3)CC2)[nH]c(=O)n1C1CCCCC1 | 4 | -5 | 0 | 69* | 0 | -1 | 58*
COC(=O)[C@@H](NC(=O)Nc1cccc(Br)c1)C(C)C | 4 | nt | -2 | nt | 0 | 0 | nt
Cc1cc(C(=O)COC(=O)c2ccc([N+](=O)[O-])o2)c(C)n1CC1CCCO1 (stereo unspecified) | 3 | -30 | -1 | 72* | 0 | 0 | 54*
Cc1ccc(-c2nnc(SCC(=O)N(C)C)nc2-c2ccc(C)cc2)cc1 | 10 | nt | -1 | nt | nt | -1 | nt
COc1ccc(/C=C/C(=O)c2ccccc2O)cc1 | 19 | 1 | 3 | -16 | 0 | 5 | nt
O/N=C/c1cc(Br)cs1 | 11 | 21 | 1 | 1 | nt | 0 | nt
Cc1nn(-c2ccc(N3CCOCC3)nn2)c(C)c1CCC(=O)N1CCN(C)CC1 | 8 | nt | -1 | nt | nt | 0 | nt
O=C(Nc1ccccc1F)Nc1ccccc1N1CCCCC1 | -6 | 8 | -1 | 12 | nt | 0 | nt
